Results from ChEMBL document CHEMBL1159045, “Design and pharmacophore modeling of biaryl methyl eugenol analogs as breast cancer invasion inhibitors” (Bioorg Med Chem, 2010).

Key:
MDA-MB-231 [1] = test: Antiinvasive activity in human MDA-MB-231 cells assessed as cell invasion at 4 uM by BME cell invasion assay; type: functional
Procedure, shortened: (§1)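 Cultrex 96-well BME invasion kit, Boyden-type chamber with 8 µm PET membrane coated with basement membrane extract; MDA-MB-231 cells exposed to 1–4 μM for 24 h, 10% FBS as chemoattractant in the lower chamber. Invaded cells labelled with calcein-AM and read at ex 485/em 520 nm. RFU converted to cell number by standard curve. % invasion = cells through BME / cells migrating through uncoated membrane. Colchicine as positive control, DMSO vehicle.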

MDA-MB-231 [2] = test: Cytotoxicity against human MDA-MB-231 cells at 10 to 50 uM after 75 hrs by MTT assay; type: cell-based; details: mda-mb-231, 72 h, in the assay text read “72 hrs” for “75 hrs”
Procedure, shortened: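 MDA-MB-231 seeded at 15,000 cells/well and stabilized 24 h at 37 °C, 5% CO2. Triplicate doses applied for 72 h at 37 °C, 5% CO2, 85% humidity. MTT (2.5 mg/mL) added for 4 h, then formazan dissolved overnight at rt in the dark with detergent reagent. OD at 570 nm against a cell-free blank; cells/well from calibration curve. Colchicine positive control, DMSO vehicle.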

MDA-MB-231 [3] = test: Antiinvasive activity in human MDA-MB-231 cells by BME cell invasion assay; type: functional, cell-based; procedure, shortened: as §1
MDA-MB-231 [4] = test: Antiinvasive activity in human MDA-MB-231 cells assessed as cell invasion at 2 uM by BME cell invasion assay; type: functional; procedure, shortened: as §1
MCF7 = test: Cytotoxicity against human MCF7 cells at 10 to 50 uM after 75 hrs by MTT assay; type: cell-based; details: mcf7, 72 h, in the assay text read “72 hrs” for “75 hrs”
Procedure, shortened: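 MCF-7 seeded at 12,000 cells/well and stabilized 24 h at 37 °C, 5% CO2. Treated in triplicate for 72 h at 37 °C, 5% CO2, 85% humidity. MTT (2.5 mg/mL) added for 4 h, then formazan dissolved in isopropanol overnight at rt in the dark. OD read at 570 nm against a cell-free blank; cell number from calibration curve. Colchicine positive control, DMSO vehicle.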

Structure (SMILES) | Activity (MDA-MB-231 [1]) | Activity (MDA-MB-231 [2]) | Activity (MDA-MB-231 [3]) | Activity (MDA-MB-231 [4]) | Activity (MCF7)
COc1cc2c(c(OC)c1OC)-c1ccc(OC)c(=O)cc1[C@@H](NC(C)=O)CC2 [COLCHICINE] | 8.9% |  |  |  | 
C=C(Cc1ccc(OC)c(OC)c1)c1cc(OC)c(OC)c(OC)c1 |  | Non-toxic | Dose-dependent effect |  | 
COc1ccc(/C=C\Cc2c(C)cccc2C)cc1OC |  | Non-toxic | Dose-dependent effect |  | 
COc1ccc(/C=C/Cc2ccc(OC)c(OC)c2)cc1 | 13.7% | Non-toxic | Dose-dependent effect |  | 
C=C(Cc1ccc(OC)c(OC)c1)c1ccc(OC)cc1 |  | Non-toxic | Dose-dependent effect |  | 
COc1ccc(C/C=C/c2c(C)cccc2C)cc1OC |  | Non-toxic | Dose-dependent effect |  | 
COc1ccc(C/C=C/c2cc(OC)c(OC)c(OC)c2)cc1OC |  | Non-toxic | Dose-dependent effect |  | 
COc1ccc(C/C=C/c2ccc(OC)c(OC)c2)cc1 |  | Non-toxic | Dose-dependent effect |  | 
COc1ccc(C(=O)/C=C/c2cc(OC)c(OC)c(OC)c2)cc1OC |  | Non-toxic | Dose-dependent effect | 8.5% | 
COc1ccccc1C/C=C/c1ccc(OC)c(OC)c1 |  | Non-toxic | Dose-dependent effect |  | 
COc1ccc(/C=C/Cc2ccccc2OC(C)=O)cc1OC |  | Non-toxic | Dose-dependent effect |  | Non-toxic
COc1ccc(C/C=C\c2ccccc2OC(C)=O)cc1OC | 9% | Non-toxic | Dose-dependent effect |  | Non-toxic
COc1ccc(C(=O)CCc2cc(OC)c(OC)c(OC)c2)cc1OC |  | Non-toxic | Dose-dependent effect |  | 
C=C(Cc1ccc(OC)c(OC)c1)c1ccccc1OC(C)=O |  | Non-toxic | Dose-dependent effect |  | Non-toxic
COc1ccc(/C=C/Cc2cc(OC)c(OC)c(OC)c2)cc1OC | 11% | Non-toxic | Dose-dependent effect |  | 
